# Experimental data from PMC2758331 (Biochemistry, 2009).
# Legend:
# [1] = target: T1, mDia1-FH2 (Mus musculus, UniProt O08808); assay: pyrene-actin polymerization assay, actin assembly by mDia1-FH2; assay type: biochemical
# Outline: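 Recombinant mouse mDia1 FH2 domain (aa 748–1175) at 2.5 nM with 4 μM actin (5% pyrene-labelled), across a range of test compound concentrations. Polymerization followed by pyrene fluorescence (emission 410 nm). Signal corrected for quenching by the test compound. Dose-response curves calculated from the polymerization curves give IC50 and Hill coefficient.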
# [2] = target: actin (Oryctolagus cuniculus, UniProt P68135); assay: spontaneous polymerization of actin alone; assay type: biochemical; details: concentrations up to 50 μM
# [3] = target: T2, mDia3-FH2 (Mus musculus, UniProt O70566); assay: pyrene-actin polymerization assay, actin assembly by mDia3-FH2; assay type: biochemical; details: at any concentration tested
# T2 sequence (O70566 625-1025 limits assumed): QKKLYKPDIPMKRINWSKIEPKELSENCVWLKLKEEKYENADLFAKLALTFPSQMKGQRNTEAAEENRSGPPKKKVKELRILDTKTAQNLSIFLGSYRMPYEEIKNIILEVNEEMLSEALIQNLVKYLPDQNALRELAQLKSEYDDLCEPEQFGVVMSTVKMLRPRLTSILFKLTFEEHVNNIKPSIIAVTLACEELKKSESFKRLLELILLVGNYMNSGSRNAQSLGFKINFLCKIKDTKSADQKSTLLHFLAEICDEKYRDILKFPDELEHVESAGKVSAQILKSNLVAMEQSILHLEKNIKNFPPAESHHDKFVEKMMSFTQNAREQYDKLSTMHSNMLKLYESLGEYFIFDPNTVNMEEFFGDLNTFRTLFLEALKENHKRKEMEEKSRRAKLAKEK
# Outline: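 Pyrene-actin polymerization (emission 410 nm) with mDia3-FH2 in two formats: 10 nM mDia3-FH2 in test compound titrations for dose-response curves (IC50, Hill coefficient), and 2.5 nM mDia3-FH2 with or without 50 μM test compound. Fluorescence corrected for compound quenching.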
# [4] = target: mDia2-FH2 (Mus musculus, UniProt Q9Z207); assay: pyrene-actin polymerization assay, actin assembly by mDia2-FH2; assay type: biochemical; details: potency and Hill coefficients
# Chain of mDia2-FH2 (Q9Z207 615-1013 limits assumed): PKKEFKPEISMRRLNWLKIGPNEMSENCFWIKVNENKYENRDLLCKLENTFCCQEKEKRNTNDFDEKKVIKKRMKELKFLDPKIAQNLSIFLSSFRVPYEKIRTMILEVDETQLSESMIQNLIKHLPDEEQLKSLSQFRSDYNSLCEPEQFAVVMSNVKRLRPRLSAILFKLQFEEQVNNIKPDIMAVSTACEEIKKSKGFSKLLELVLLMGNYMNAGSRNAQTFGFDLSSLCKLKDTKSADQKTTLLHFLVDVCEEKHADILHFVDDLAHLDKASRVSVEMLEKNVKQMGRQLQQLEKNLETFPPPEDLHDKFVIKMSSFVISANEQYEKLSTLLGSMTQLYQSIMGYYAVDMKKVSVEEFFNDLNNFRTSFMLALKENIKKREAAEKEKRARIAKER
# Outline: (§1)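 Pyrene-actin polymerization (emission read at 410 nm) driven by 2.5 nM mDia2-FH2, 20 nM INF2-(FH1-FH2) or 200 nM FRL1-(FH1-FH2), with the test compound titrated. Fluorescence corrected for compound quenching. Dose-response curves derived from the polymerization traces give IC50 and Hill coefficient.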
# [5] = target: T2, mDia3-FH2; assay: equilibrium dialysis, direct binding to mDia3-FH2
# [6] = target: T1, mDia1-FH2; assay: equilibrium dialysis, direct binding to mDia1-FH2
# [7] = target: T3, FRL1-(FH1-FH2) (Mus musculus, UniProt Q9JL26); assay: pyrene-actin polymerization assay, actin assembly by FRL1; assay type: biochemical; details: at 50 μM
# T3 sequence (Q9JL26 627-1018 limits assumed): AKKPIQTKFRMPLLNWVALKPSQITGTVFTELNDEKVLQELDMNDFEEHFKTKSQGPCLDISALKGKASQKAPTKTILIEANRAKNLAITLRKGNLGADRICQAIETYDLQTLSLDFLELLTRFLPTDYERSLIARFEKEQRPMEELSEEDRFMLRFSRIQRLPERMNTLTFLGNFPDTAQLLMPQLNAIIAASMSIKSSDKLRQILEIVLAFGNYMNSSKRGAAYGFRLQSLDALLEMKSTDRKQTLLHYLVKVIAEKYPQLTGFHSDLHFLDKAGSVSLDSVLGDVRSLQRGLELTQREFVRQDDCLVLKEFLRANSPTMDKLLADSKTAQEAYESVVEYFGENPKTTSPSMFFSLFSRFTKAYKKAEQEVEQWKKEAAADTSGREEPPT
# Outline: as §1
# [8] = target: INF2-(FH1-FH2) (Mus musculus, UniProt Q0GNC1); assay: pyrene-actin polymerization assay, actin assembly by INF2; assay type: biochemical; details: at saturating concentrations
# Chain of INF2-(FH1-FH2) (Q0GNC1 589-979 limits assumed): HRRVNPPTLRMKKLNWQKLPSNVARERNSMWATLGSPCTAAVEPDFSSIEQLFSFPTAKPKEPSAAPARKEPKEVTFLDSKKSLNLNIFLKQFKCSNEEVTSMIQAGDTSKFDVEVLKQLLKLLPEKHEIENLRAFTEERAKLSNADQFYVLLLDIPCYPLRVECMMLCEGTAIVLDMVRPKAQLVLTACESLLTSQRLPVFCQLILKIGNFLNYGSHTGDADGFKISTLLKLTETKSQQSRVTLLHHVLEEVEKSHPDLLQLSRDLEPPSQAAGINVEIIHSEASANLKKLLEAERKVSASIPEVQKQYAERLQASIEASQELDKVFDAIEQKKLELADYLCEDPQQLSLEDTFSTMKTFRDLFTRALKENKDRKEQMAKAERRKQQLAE
# Outline: as §1
# T1 sequence (O08808 748-1175): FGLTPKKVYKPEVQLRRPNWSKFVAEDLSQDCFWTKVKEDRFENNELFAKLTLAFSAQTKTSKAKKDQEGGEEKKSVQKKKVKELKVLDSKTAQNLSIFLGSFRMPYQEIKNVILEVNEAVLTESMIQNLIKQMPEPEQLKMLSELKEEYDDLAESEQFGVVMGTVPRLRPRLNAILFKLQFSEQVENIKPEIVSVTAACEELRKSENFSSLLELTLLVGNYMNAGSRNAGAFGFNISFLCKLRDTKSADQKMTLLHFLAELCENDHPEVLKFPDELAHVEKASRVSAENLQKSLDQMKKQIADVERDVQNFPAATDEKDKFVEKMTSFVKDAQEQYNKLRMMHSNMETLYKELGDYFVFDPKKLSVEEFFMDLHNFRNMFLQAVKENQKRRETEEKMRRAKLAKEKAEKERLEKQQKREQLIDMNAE
"Hill coefficient, inhibition of actin assembly by mDia1-FH2 [1]",IC50 [1] [nM],inhibitory activity toward actin assembly by mDia3-FH2 (in words) [3],inhibition of filament assembly by mDia2-FH2 compared with mDia1-FH2 (in words) [4],binding to mDia3-FH2 by equilibrium dialysis [5],inhibition of FRL1 [7],maximal inhibition of INF2 activity [8] [%],Structure (SMILES),inhibitory effect toward polymerization of actin alone [2],binding to mDia1-FH2 by equilibrium dialysis [6]
2.4,490,,,,,,"O=S(=O)(O)c1cc(O)c2c(N=Nc3c(S(=O)(=O)O)cc4cc(S(=O)(=O)O)cc(O)c4c3O)cc(S(=O)(=O)O)cc2c1 [compound 1, 2-(8-hydroxy-3,6-disulfo-1-naphthylazo)-1,8-dihydroxy-naphthalene-3,6-disulfonic acid]",Neither 1 nor 2 shows any inhibitory effect,
7.6,2100,no inhibitory activity,comparable,no binding,incomplete,≤ 75,"Nc1ccc(Br)cc1-c1nc2ccccc2[nH]c1=O [compound 2, 3-(2-amino-5-bromophenyl)-1H-quinoxalin-2-one]",Neither 1 nor 2 shows any inhibitory effect,effectively retained 2 in a dose-dependent manner
